Data set [1] concerns U-87 MG. The data set is described as follows: Cytotoxicity against human U87 cells assessed as reduction in cell viability measured after 24 to 72 hrs in presence of human neutrophil elastase by PrestoBlue reagent based assay. The data set is classed as functional. The conditions noted are these: dose 100-400 µM, time 24-72 hrs; for Activity: U-87MG ATCC, DDE = dose-dependent effect; for CC50: read-out: LC50 (the source's name). In a few lines:
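U87 cells cultured 48 h, medium changed to serum-free DMEM; prodrug (0–400 μM) plus human neutrophil elastase 0.68 μM added, 1 h incubation, then 10% serum added to stop enzyme and cells held 24, 48 or 72 h. Viability via resazurin (PrestoBlue), 30 min at 37 °C, fluorescence ex 560/em 590 nm.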

Data set [2] in a line: Prodrug activation assessed as human neutrophil elastase mediated DBNO release by EPR spectometric analysis. In a few lines:
(§1)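 Human neutrophil elastase (20 nM final) with prodrug (300 μM final) in 50 mM HEPES, 150 mM NaCl, 5 mM CaCl2, 0.05% IGEPAL, pH 7.4, in capillaries at 37 °C; released stable nitroxide (TEMPO or DBNO) quantified by EPR against internal spectrometer calibration.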

For data set [3], the system named is U-87 MG. The data set is described as follows: Induction of apoptosis in human U87 cells assessed as activation of caspase3/7 at 75 to 250 uM measured after 48 hrs in presence of human neutrophil elastase by luminescence based multimode microplate reader assay. The class given is functional, cell-based. The conditions noted are these: U-87MG ATCC, dose 75-250 µM. The method in brief:
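U87 cells in serum-free DMEM given alkoxyamine (75, 150, 250 μM) plus HNE 0.68 μM for 1 h, then 10% serum added; sampled at 1, 3, 7, 24, 48 h. Caspase 3/7 read by lytic luminogenic substrate reagent, 15 min at room temperature, luminescence. Controls: HNE alone, cells alone, doxorubicin 2 μM.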

Data set [4] relates to U-87 MG. The data set can be described thus: Induction of apoptosis in human U87 cells assessed as phosphatidylserine translocation at 75 to 250 uM measured after 48 hrs in presence of human neutrophil elastase. The data set is classed as functional, cell-based. The conditions noted are these: U-87MG ATCC, dose 75-250 µM. The method in brief: (§2)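 Serum-free U87 exposure to alkoxyamine 75, 150 or 250 μM with HNE 0.68 μM for 1 h, then 10% serum; followed 1–48 h. Live-cell RealTime-Glo reagent added, 60 min at 37 °C: annexin V phosphatidylserine binding by luminescence, membrane loss by cell-impermeant DNA dye fluorescence (ex 485/em 530 nm). Controls: HNE alone, untreated cells, doxorubicin 2 μM.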

In data set [5] the test system is U-87 MG. The data set can be described thus: Induction of apoptosis in human U87 cells assessed as reduction in cell membrane integrity at 75 to 250 uM measured after 48 hrs in presence of human neutrophil elastase. The class given is functional, cell-based. To be noted: U-87MG ATCC, dose 75-250 µM. In a few lines:
as §2

Data set [6] deals with U-87 MG. The data set is described as follows: Cytotoxicity against human U87 cells assessed as cell viability at 100 to 400 uM measured after 24 to 72 hrs in absence of human neutrophil elastase by PrestoBlue reagent based assay. To be noted: dose 100-400 µM, time 24-72 hrs. The class given is functional, U-87MG ATCC. The method in brief: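 U87 glioblastoma (DMEM, 10% FBS, 37 °C, 5% CO2) seeded 48 h, medium swapped to serum-free DMEM; prodrug 0–400 μM added without elastase, 1 h, then 10% serum restored; incubation 24, 48 or 72 h. Viability by resazurin-to-resorufin conversion (PrestoBlue, 1/10 volume, 30 min 37 °C), fluorescence ex 560/em 590 nm.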

Data set [7] in a line: Prodrug activation assessed as human neutrophil elastase mediated TEMPO release by EPR spectometric analysis. In a few lines:
as §1

A short description of data set [8]: Prodrug activation assessed as urokinase mediated TEMPO release.
Data set [9] deals with U-87 MG. The data set is described as follows: Cytotoxicity against human U87 cells assessed as reduction in cell viability at 400 uM measured after 48 hrs in absence of human neutrophil elastase by PrestoBlue reagent based assay. The class given is functional. The conditions noted are these: U-87MG ATCC. In a few lines: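 U87 glioblastoma cells grown 48 h in DMEM/10% FBS, then switched to serum-free DMEM; prodrug (400 μM) added without elastase, serum restored to 10% after 1 h, cells kept 48 h at 37 °C. Viability by resazurin (PrestoBlue) reduction, 30 min at 37 °C, fluorescence ex 560/em 590 nm.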

Active and inactive are the calls of the source. The calls are words filed in the database; no cut-off is given here. Where a SMILES comes first, the peptide text is derived from it.

`CC(ON(C(C)(C)C)C(C)(C)C)c1ccc(NC(=O)[C@@H](NC(=O)[C@@H]2CCCN2C(=O)[C@H](C)NC(=O)[C@H](C)NC(=O)CCC(=O)O)C(C)C)cc1` (some centres not stated) (HELM PEPTIDE1{[O=C(O)CCC(=O)[*:2]].A.A.P.V.[CC(ON(C(C)(C)C)C(C)(C)C)c1ccc(N[*:1])cc1]}$$$$V2.0): in data set [1], the Activity entry was “Dde” and the CC50 is 150 µM. Also, the Drug metabolism entry in data set [2] is given as “Metabolite_Detected”.
Regarding `CC(ON1C(C)(C)CCCC1(C)C)c1ccc(NC(=O)[C@@H](NC(=O)[C@@H]2CCCN2C(=O)[C@H](C)NC(=O)[C@H](C)NC(=O)CCC(=O)O)C(C)C)cc1` (some centres not stated) (HELM PEPTIDE1{[O=C(O)CCC(=O)[*:2]].A.A.P.V.[CC(ON1C(C)(C)CCCC1(C)C)c1ccc(N[*:1])cc1]}$$$$V2.0), the Activity result in data set [1] was “Dde”; in [6] it was 100%. Also, the CC50 in [1] is 150 µM. Further, the outcome in [3], in [4] and in data set [5] was Active. For the same compound, the Drug metabolism result in data set [7] was “Metabolite_Detected”; in data set [8] it was “Metabolite_Notdetected”.
On to `CC(ON1C(C)(C)CCCC1(C)C)c1ccc(OC(=O)[C@@H](NC(=O)[C@@H]2CCCN2C(=O)[C@H](C)NC(=O)[C@H](C)NC(=O)CCC(=O)O)C(C)C)cc1` (some centres not stated) (HELM PEPTIDE1{[O=C(O)CCC(=O)[*:2]].A.A.P.V.[CC(ON1C(C)(C)CCCC1(C)C)c1ccc(O[*:1])cc1]}$$$$V2.0), for which the outcome in [9] was Active. Besides, the CC50 in data set [1] was determined as 150 µM. In addition, the Drug metabolism entry in data set [7] is “Metabolite_Detected”.
`CC(ON(C(C)(C)C)C(C)(C)C)c1ccc(OC(=O)[C@@H](NC(=O)[C@@H]2CCCN2C(=O)[C@H](C)NC(=O)[C@H](C)NC(=O)CCC(=O)O)C(C)C)cc1` (some centres not stated) (HELM PEPTIDE1{[O=C(O)CCC(=O)[*:2]].A.A.P.V.[CC(ON(C(C)(C)C)C(C)(C)C)c1ccc(O[*:1])cc1]}$$$$V2.0): in [1], the Activity result is “Dde” and the CC50 stood at 150 µM. For the same compound, the Drug metabolism result in data set [2] was “Metabolite_Detected”.

The values are drawn from ChEMBL document CHEMBL5143726, “Neutrophil Elastase-Activatable Prodrugs Based on an Alkoxyamine Platform to Deliver Alkyl Radicals Cytotoxic to Tumor Cells” (J Med Chem, 2022).
